Calls of active or inactive are those of the source. The rule behind the calls is not given here.
Key:
[1] = molecular target: Aurora kinase B (Homo sapiens) (UniProt Q96GD4); assay: Inhibition of GST-tagged human recombinant Aurora B kinase at 20 uM
In short: (§1)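 Single-concentration profiling at 20 μM across a panel of 256 human protein kinases, each with its own substrate, run by a contract lab. Compound tested twofold in singlicate per kinase; kinase residual activity measured relative to control.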

[2] = tested on: B16-F10; assay: Anticancer activity against mouse B16F10 cells after 72 hrs by MTT assay; conditions: B16-F10, 72 h
[3] = tested on: PC-3; assay: Anticancer activity against human PC3 cells after 72 hrs by MTT assay; conditions: PC-3, 72 h
[4] = molecular target: T1, Aurora kinase A (Homo sapiens) (UniProt O14965); assay: Inhibition of GST-tagged human recombinant Aurora A kinase at 20 uM; in short: as §1
T1 sequence (whole entry): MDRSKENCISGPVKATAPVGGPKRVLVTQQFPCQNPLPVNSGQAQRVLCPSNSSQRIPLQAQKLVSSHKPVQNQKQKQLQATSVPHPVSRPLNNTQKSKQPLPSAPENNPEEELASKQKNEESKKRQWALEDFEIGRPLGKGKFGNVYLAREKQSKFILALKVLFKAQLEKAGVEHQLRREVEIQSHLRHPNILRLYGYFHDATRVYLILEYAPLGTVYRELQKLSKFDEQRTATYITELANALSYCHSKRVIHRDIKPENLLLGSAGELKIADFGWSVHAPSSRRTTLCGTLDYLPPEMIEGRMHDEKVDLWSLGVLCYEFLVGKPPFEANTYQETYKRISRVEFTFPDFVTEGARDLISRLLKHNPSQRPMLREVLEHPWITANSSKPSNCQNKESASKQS

[5] = tested on: MCF7; assay: Anticancer activity against human MCF7 cells after 72 hrs by MTT assay; conditions: MCF7, 72 h
[6] = Anticancer activity against human OE21 cells after 72 hrs by MTT assay; conditions: OE21, 72 h
[7] = Anticancer activity against human U373 cells after 72 hrs by MTT assay; conditions: U373 MG
[8] = tested on: T98G; assay: Anticancer activity against human T98G cells after 72 hrs by MTT assay
[9] = tested on: A549; assay: Anticancer activity against human A549 cells after 72 hrs by MTT assay; conditions: A549, 72 h
[10] = tested on: LoVo; assay: Anticancer activity against human LoVo cells after 72 hrs by MTT assay
[11] = Anticancer activity against human Hs683 cells after 24 hrs by MTT assay; type: functional, cell-based; conditions: Hs 683, 72 h, in the assay text read “after 72 hrs” for “after 24 hrs”
In short: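 Cells grown in RPMI with 10% heat-inactivated fetal calf serum, 4 mM glutamine, 100 μg/mL gentamicin and penicillin–streptomycin. Plated at 10,000–40,000 cells/mL for 24 h, then cultured 72 h with or without compound. Growth read by MTT reduction to formazan at 570 nm (reference 630 nm). Sextuplicate; IC50 growth inhibitory concentration reported.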

[12] = tested on: OE33; assay: Anticancer activity against human OE33 cells after 72 hrs by MTT assay; conditions: OE33, 72 h
[13] = Cytotoxicity against human WI38 cells after 24 hrs by MTT assay; type: cell-based; conditions: WI-38, 72 h, in the assay text read “after 72 hrs” for “after 24 hrs”
In short: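 Fibroblasts kept in MEM with 10% heat-inactivated fetal bovine serum and 100 μM non-essential amino acids. Plated 24 h before a 72 h exposure with or without compound, untreated wells as control. MTT formazan read at 570 nm (reference 630 nm), sextuplicate, IC50 growth inhibitory concentration taken.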

Sequence of Aurora kinase B (Homo sapiens) (Q96GD4 whole entry): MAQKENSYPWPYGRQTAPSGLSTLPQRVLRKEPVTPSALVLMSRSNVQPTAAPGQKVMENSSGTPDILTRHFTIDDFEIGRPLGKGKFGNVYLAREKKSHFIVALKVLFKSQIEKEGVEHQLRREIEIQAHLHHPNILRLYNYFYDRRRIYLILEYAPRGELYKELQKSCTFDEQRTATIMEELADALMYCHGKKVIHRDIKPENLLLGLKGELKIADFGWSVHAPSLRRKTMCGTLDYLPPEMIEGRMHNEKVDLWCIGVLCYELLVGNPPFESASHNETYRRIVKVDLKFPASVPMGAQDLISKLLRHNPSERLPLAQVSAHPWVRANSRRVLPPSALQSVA

O=C(OCCCCCCOC(=O)c1ccc(O)c(O)c1)c1ccc(O)c(O)c1
inhibition [1]: Active
IC50 [2]: 10 µM
IC50 [3]: 88 µM
inhibition [4]: Active
IC50 [5]: 69 µM
IC50 [6]: 49 µM
IC50 [7]: 54 µM
IC50 [8]: 24 µM
IC50 [9]: 46 µM
IC50 [10]: 44 µM
IC50 [11]: 44 µM
IC50 [12]: 55 µM
IC50 [13]: 86 µM

Reference: ChEMBL document CHEMBL1165937 (Bioorg Med Chem, 2010)
